Measurements reported in ChEMBL document CHEMBL1154792, “chi-Conopeptide pharmacophore development: toward a novel class of norepinephrine transporter inhibitor (Xen2174) for pain” (J Med Chem, 2009).
The source made the active and inactive calls. The rule behind the calls is not given here. Where a SMILES comes first, the peptide text is derived from it. Bridges are numbered along the chain shown (N, C = ends). [ ]: non-standard residue; d: D form. Pro(3S-OH) = O=C(O)[C@H]1NCC[C@@H]1O; Cha = N[C@@H](CC1CCCCC1)C(=O)O; pGlu = O=C1CC[C@@H](C(=O)O)N1

Biological target: Sodium-dependent noradrenaline transporter (Homo sapiens, UniProt P23975)
Sequence (P23975 whole entry): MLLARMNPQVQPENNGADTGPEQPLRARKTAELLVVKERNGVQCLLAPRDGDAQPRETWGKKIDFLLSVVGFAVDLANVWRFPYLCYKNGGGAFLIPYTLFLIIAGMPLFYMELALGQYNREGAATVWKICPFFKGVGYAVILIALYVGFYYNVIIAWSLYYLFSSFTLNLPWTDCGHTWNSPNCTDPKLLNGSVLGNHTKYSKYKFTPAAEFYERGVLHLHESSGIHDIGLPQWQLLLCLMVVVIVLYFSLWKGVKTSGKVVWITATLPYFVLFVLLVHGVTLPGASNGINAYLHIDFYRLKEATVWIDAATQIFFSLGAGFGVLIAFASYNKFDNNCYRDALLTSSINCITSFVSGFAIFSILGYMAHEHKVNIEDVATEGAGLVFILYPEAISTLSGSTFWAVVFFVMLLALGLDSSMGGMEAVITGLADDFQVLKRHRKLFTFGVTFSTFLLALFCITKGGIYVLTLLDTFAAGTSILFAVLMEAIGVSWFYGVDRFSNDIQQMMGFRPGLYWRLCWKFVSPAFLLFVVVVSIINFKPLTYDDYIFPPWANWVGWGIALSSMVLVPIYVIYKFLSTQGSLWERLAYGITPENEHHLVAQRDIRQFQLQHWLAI
Test: Displacement of [3H]nisoxetine from human NET expressed in COS7 cells
Assay type: cell-based
Conditions: COS-7
In short: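 Membranes from COS-7 cells transfected with human NET were incubated with [3H]nisoxetine (4.3 nM) with or without peptide (1 nM to 100 μM, triplicate) for 1 h at RT. Filter-retained radioactivity was counted by liquid scintillation, and values are given as pIC50. Data are means of 2–5 experiments in triplicate; peptide concentration was set by calibrated HPLC at 214 nm.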

Structure (SMILES) | Activity
CC(C)C[C@@H]1NC(=O)[C@H](CCCCN)NC(=O)[C@H](CCC(=O)O)NC(=O)CNC(=O)[C@@H]2CSSC[C@H](NC1=O)C(=O)N[C@@H](Cc1cnc[nH]1)C(=O)N1CC[C@H](O)[C@H]1C(=O)N[C@H](C(=O)O)CSSC[C@H](NC(=O)[C@@H](NC(=O)CNC(=O)[C@@H]1CCC(=O)N1)C(C)C)C(=O)N2 | inactive
CC(C)[C@H](NC(=O)CNC(=O)[C@@H]1CCC(=O)N1)C(=O)N[C@H]1CSSC[C@@H](C(=O)O)NC(=O)[C@@H]2[C@@H](O)CCN2C(=O)[C@H](Cc2cnc[nH]2)NC(=O)[C@@H]2CSSC[C@H](NC1=O)C(=O)NCC(=O)N[C@@H](Cc1ccc(O)cc1)C(=O)N[C@@H](CCCCN)C(=O)N[C@@H](C(C)C)C(=O)N2 ([pGlu]GVCCGYKVCH[Pro(3S-OH)]C-OH; disulfide 4-13, 5-10) | inactive
COc1ccc(C[C@@H]2NC(=O)CNC(=O)[C@@H]3CSSC[C@H](NC(=O)[C@H](CC4CCCCC4)NC(=O)[C@H](CCCCN)NC(=O)[C@H](Cc4ccc(O)cc4)NC2=O)C(=O)N[C@@H](Cc2c[nH]c4ccccc24)C(=O)N2CC[C@H](O)[C@H]2C(=O)N[C@H](C(=O)O)CSSC[C@H](NC(=O)[C@@H](NC(=O)CNC(=O)[C@@H]2CCC(=O)N2)C(C)C)C(=O)N3)cc1 ([pGlu]GVCCGY(Me)YK[Cha]CW[Pro(3S-OH)]C-OH; disulfide 4-14, 5-11) | Active
CC(C)C[C@@H]1NC(=O)[C@H](CCCCN)NC(=O)[C@H](Cc2ccc(O)cc2)NC(=O)CNC(=O)[C@@H]2CSSC[C@@H](NC1=O)C(=O)N[C@@H](Cc1cnc[nH]1)C(=O)N1CC[C@H](O)[C@H]1C(=O)N[C@H](C(=O)O)CSSC[C@H](NC(=O)[C@@H](NC(=O)CNC(=O)[C@@H]1CCC(=O)N1)C(C)C)C(=O)N2 | inactive
CC(C)C[C@@H]1NC(=O)[C@H](CCCCN)NC(=O)[C@H](CC2CCCCC2)NC(=O)CNC(=O)[C@@H]2CSSC[C@H](NC1=O)C(=O)N[C@@H](Cc1cnc[nH]1)C(=O)N1CC[C@H](O)[C@H]1C(=O)N[C@H](C(=O)O)CSSC[C@H](NC(=O)[C@@H](NC(=O)CNC(=O)[C@@H]1CCC(=O)N1)C(C)C)C(=O)N2 | inactive
CC[C@H](C)[C@@H]1NC(=O)CNC(=O)[C@@H]2CSSC[C@H](NC(=O)[C@H](CC(C)C)NC(=O)[C@H](CCCCN)NC1=O)C(=O)N[C@@H](Cc1cnc[nH]1)C(=O)N1CC[C@H](O)[C@H]1C(=O)N[C@H](C(=O)O)CSSC[C@H](NC(=O)[C@@H](NC(=O)CNC(=O)[C@@H]1CCC(=O)N1)C(C)C)C(=O)N2 | inactive
CC(C)[C@H](NC(=O)CNC(=O)[C@@H]1CCC(=O)N1)C(=O)N[C@H]1CSSC[C@@H](C(=O)O)NC(=O)[C@@H]2[C@@H](O)CCN2C(=O)[C@H](Cc2cnc[nH]2)NC(=O)[C@@H]2CSSC[C@H](NC1=O)C(=O)NCC(=O)N[C@@H](Cc1ccc(O)cc1)C(=O)N[C@@H](CCCCN)C(=O)N[C@@H](C1CCCCC1)C(=O)N2 | Active
COc1ccc(C[C@H]2CC(=O)N[C@@H](CCCCN)C(=O)N[C@@H](CC(C)C)C(=O)N[C@H]3CSSC[C@H](NC(=O)[C@@H](NC(=O)[C@@H](NC(=O)CNC(=O)[C@@H]4CCC(=O)N4)C(C)C)CSSC[C@@H](C(=O)O)NC(=O)[C@@H]4[C@@H](O)CCN4C(=O)[C@H](Cc4cnc[nH]4)NC3=O)C(=O)NCC(=O)N2)cc1 | inactive
CC(C)C[C@@H]1NC(=O)[C@H](CCCCN)NC(=O)[C@H](CCCCN)NC(=O)CNC(=O)[C@@H]2CSSC[C@H](NC1=O)C(=O)N[C@@H](Cc1cnc[nH]1)C(=O)N1CC[C@H](O)[C@H]1C(=O)N[C@H](C(=O)O)CSSC[C@H](NC(=O)[C@@H](NC(=O)CNC(=O)[C@@H]1CCC(=O)N1)C(C)C)C(=O)N2 ([pGlu]GVCCGKKLCH[Pro(3S-OH)]C-OH; disulfide 4-13, 5-10) | inactive
COc1ccc(C[C@@H]2NC(=O)CNC(=O)[C@@H]3CSSC[C@H](NC(=O)[C@H](CC(C)C)NC(=O)[C@H](CCCCN)NC2=O)C(=O)N[C@@H](Cc2cnc[nH]2)C(=O)N2CC[C@H](O)[C@H]2C(=O)N[C@H](C(=O)O)CSSC[C@H](NC(=O)[C@@H](NC(=O)CNC(=O)[C@@H]2CCC(=O)N2)C(C)C)C(=O)N3)c(OC)c1 | inactive
CC(C)C[C@@H]1NC(=O)[C@H](CCCCN)NC(=O)[C@H](Cc2ccc(O)cc2)NC(=O)CNC(=O)[C@@H]2CSSC[C@H](NC1=O)C(=O)N[C@@H](Cc1cccc3ccccc13)C(=O)N1CC[C@H](O)[C@H]1C(=O)N[C@H](C(=O)O)CSSC[C@H](NC(=O)[C@@H](NC(=O)CNC(=O)[C@@H]1CCC(=O)N1)C(C)C)C(=O)N2 | Active
CC(C)C[C@@H]1NC(=O)[C@H](CCCCN)NC(=O)[C@H](Cc2ccc(O)cc2)NC(=O)CNC(=O)[C@@H]2CSSC[C@H](NC1=O)C(=O)N[C@@H](Cc1ccccc1)C(=O)N1CC[C@H](O)[C@H]1C(=O)N[C@H](C(=O)O)CSSC[C@H](NC(=O)[C@@H](NC(=O)CNC(=O)[C@@H]1CCC(=O)N1)C(C)C)C(=O)N2 ([pGlu]GVCCGYKLCF[Pro(3S-OH)]C-OH; disulfide 4-13, 5-10) | Active
CC(C)C[C@@H]1NC(=O)[C@H](CCCCN)NC(=O)[C@H](Cc2cccs2)NC(=O)CNC(=O)[C@@H]2CSSC[C@H](NC1=O)C(=O)N[C@@H](Cc1cnc[nH]1)C(=O)N1CC[C@H](O)[C@H]1C(=O)N[C@H](C(=O)O)CSSC[C@H](NC(=O)[C@@H](NC(=O)CNC(=O)[C@@H]1CCC(=O)N1)C(C)C)C(=O)N2 | inactive
CC(C)C[C@@H]1NC(=O)[C@H](CCCCN)NC(=O)[C@H](Cc2ccc(O)cc2)NC(=O)CNC(=O)[C@@H]2CSSC[C@H](NC1=O)C(=O)N[C@@H](CCCNC(=N)N)C(=O)N1CC[C@H](O)[C@H]1C(=O)N[C@H](C(=O)O)CSSC[C@H](NC(=O)[C@@H](NC(=O)CNC(=O)[C@@H]1CCC(=O)N1)C(C)C)C(=O)N2 | Active
CC(C)C[C@@H]1NC(=O)[C@H](CCCCN)NC(=O)[C@H](Cc2ccc(O)cc2)NC(=O)CNC(=O)[C@H]2CSSC[C@@H](NC1=O)C(=O)N[C@@H](Cc1cnc[nH]1)C(=O)N1CC[C@H](O)[C@H]1C(=O)N[C@@H](C(=O)O)CSSC[C@@H](NC(=O)[C@@H](NC(=O)CNC(=O)[C@@H]1CCC(=O)N1)C(C)C)C(=O)N2 | inactive
CC(C)C[C@@H]1NC(=O)CNC(=O)[C@@H]2CSSC[C@H](NC(=O)[C@H](CC(C)C)NC(=O)[C@H](CCCCN)NC1=O)C(=O)N[C@@H](Cc1cnc[nH]1)C(=O)N1CC[C@H](O)[C@H]1C(=O)N[C@H](C(=O)O)CSSC[C@H](NC(=O)[C@@H](NC(=O)CNC(=O)[C@@H]1CCC(=O)N1)C(C)C)C(=O)N2 ([pGlu]GVCCGLKLCH[Pro(3S-OH)]C-OH; disulfide 4-13, 5-10) | inactive
CC(C)C[C@@H]1NC(=O)[C@H](CCCCN)NC(=O)[C@H](C(c2ccccc2)c2ccccc2)NC(=O)CNC(=O)[C@@H]2CSSC[C@H](NC1=O)C(=O)N[C@@H](Cc1cnc[nH]1)C(=O)N1CC[C@H](O)[C@H]1C(=O)N[C@H](C(=O)O)CSSC[C@H](NC(=O)[C@@H](NC(=O)CNC(=O)[C@@H]1CCC(=O)N1)C(C)C)C(=O)N2 | inactive
COc1ccc(C[C@H]2NC(=O)[C@H](Cc3cnc[nH]3)NC(=O)[C@@H]3CSSC[C@H](NC(=O)[C@@H](NC(=O)[C@@H](NC(=O)CNC(=O)[C@@H]4CCC(=O)N4)C(C)C)CSSC[C@@H](C(=O)O)NC2=O)C(=O)NCC(=O)N[C@@H](Cc2ccc(O)cc2)C(=O)N[C@@H](CCCCN)C(=O)N[C@@H](CC(C)C)C(=O)N3)cc1 | Active
